What was measured:
[1] = folding enthalpy; higher = less favourable; fluorescence melt of hairpins on a sequencing array, two-state fit; conditions: sodium 0.088 M
Method in brief: (§1)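 In 50 mM Na-HEPES pH 8.0 containing 25 mM NaCl, hairpins from the library on a sequenced MiSeq flow cell were imaged for Cy3 fluorescence at 2.5 °C steps up to 60 °C, with Cy3 and quencher oligos annealed. After normalisation to pre-quench Cy3 and to control constructs, two-state fits with bootstrapping gave melting temperature and folding enthalpy. Four replicates were combined by inverse-variance weighting, and fitted temperatures were shifted up by 9.35 °C to match UV melts.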

[2] = melting temperature; fluorescence melt of hairpins on a sequencing array, two-state fit, raised by 9.35 °C to match UV melts; conditions: sodium 0.088 M
Method in brief: as §1

Row | Sequence | folding enthalpy [1] [kcal/mol] | Tm [2] [°C]
1 | GATCGTGTCCACGATC ((((((....)))))) | -45.8 | 60.3
2 | CGTTCGCGGAAACGCACG (((..(((....)))))) | -13.6 | 40.4
3 | GCTGTCGAAAGACTAAGC ((((((....)))..))) | -20 | 46.2
4 | GCGTTAGCACGC ((((....)))) | -8.5 | 61.7
5 | GATCCCTTCTGGGATC ((((((....)))))) | -39.1 | 62.5
6 | GCCTCACGAAAGTGCGGC (((.(((....))).))) | -43.1 | 57.7
7 | GTAAACGAAAGTTTAC ((((((....)))))) | -35.2 | 56
8 | GCGGTACCCGC ((((...)))) | -18.7 | 63.3
9 | GCTCTGCGAAAGCGCAGC (((..((....))..))) | -11.4 | 37.6
10 | GGAATTGGAAACAATTCC (((((((....))))))) | -45.1 | 56.3
11 | GCACGGGGAAACCCGCGC ((.((((....)))).)) | -36.1 | 58.4
12 | GCGGAGAGCCGC ((((....)))) | -17.4 | 54.4
13 | GCTGAAACGAAAGTTAGC (((..(((....)))))) | -20.6 | 35
14 | GCTCCCGAAAGGGAAGC ((((((....))).))) | -31.8 | 59.3
15 | GCGTCTCACGC ((((...)))) | -23.4 | 56.4
16 | GATGACACGAAAGTGATC (((..(((....)))))) | -11.4 | 30.9
17 | GCCTAGCGAAAGCTATGC ((.((((....)))).)) | -23.6 | 46.2
18 | GCAGGGCGAAAGCCTAGC ((..(((....)))..)) | -18.9 | 55.2
19 | GCGTTTCGAAAGAACCGC (((.(((....))).))) | -39.8 | 52.4
20 | GCTATGGGAAACTATAGC (((((.(....).))))) | -33.3 | 43.7
21 | GTTGCTGGAAACAGTAAC (((.(((....))).))) | -29 | 47
22 | GACAGCGAAAGCTCAGTC ((((((....)))..))) | -11.5 | 38.7
23 | GATCAACGAGTTGATC ((((((....)))))) | -51 | 55.6
24 | GTCTGGGGAAACCTAGAC ((((.((....)).)))) | -29.7 | 47.6

Row | Sequence | folding enthalpy [1] [kcal/mol] | Tm [2] [°C]
25 | GCGAAGCGAAAGCCCCGC (((..((....))..))) | -7.44 | 36.3
26 | GCCGTACCGAAAGGTGGC (((..(((....)))))) | -25.1 | 53.8
27 | AATTCGAAAGAATT (((((....))))) | -14.3 | 43.3
28 | GATCCACAATTGGATC ((((((....)))))) | -32.4 | 47.5
29 | TCTCGGAAACGAGA (((((....))))) | -19.6 | 47.9
30 | GATCATACGATGATC ((((((...)))))) | -29.4 | 46.9
31 | GATCGTAACGACGATC ((((((....)))))) | -34.8 | 54.9
32 | TACGGGAAACCGTA (((((....))))) | -15.8 | 48.5
33 | GGACACGAAAGTGGATCC ((((((....)))..))) | -15.6 | 40.3
34 | GTTGTCGAAAGACAAC ((((((....)))))) | -27.7 | 67.5
35 | GCTGCTCGAAAGAGTAGC (((.(((....))).))) | -38.9 | 62.1
36 | GAGACTCCGAAAGGACTC (((..(((....)))))) | -12.8 | 25.6
37 | GCTATTGGAAACAATGGC ((.((((....)))).)) | -36.1 | 45.7
38 | GCCCCCTCGAAAGAGGGC (((..(((....)))))) | -6 | 37.6
39 | GGCGTCGAAAGACTGCC ((((((....))).))) | -36.4 | 57
40 | GATCTAATCTAGATC ((((((...)))))) | -28.2 | 38.8
41 | GAGTGAGCGAAAGCTCTC (((..(((....)))))) | -9.01 | 32.9
42 | GATCAGCCCCTGATC ((((((...)))))) | -36.2 | 49.2
43 | GATCTGTCCGCAGATC ((((((....)))))) | -43.6 | 52.9
44 | GCATCGGGAAACCGATAC (.(((((....))))).) | -13.7 | 41.5
45 | GCGCTGCGAAAGCATCGC (((.(((....))).))) | -60.2 | 58.6
46 | GCTTGCGGAAACGTAGGC ((.(.((....)).).)) | -11.7 | 38.6
47 | GCGTCGAAACGC ((((....)))) | -18.4 | 51.3
48 | GTCTCTCGAAAGAGTGAC (((.(((....))).))) | -32.6 | 49.7

Row | Sequence | folding enthalpy [1] [kcal/mol] | Tm [2] [°C]
49 | GATCGTTAGGACGATC ((((((....)))))) | -37.9 | 55.2
50 | GAAGGGACGAAAGTCTTC (((..(((....)))))) | -11.8 | 26.7
51 | GATCAGCAAACTGATC ((((((....)))))) | -32 | 48.2
52 | GTGGTGGGAAACCATCGC (.(.(((....))).).) | -24.9 | 41.6
53 | GCAGGACGAAAGTCATGC (((.(((....))).))) | -37.9 | 66.3
54 | GAGACTGGAAACAGCCTC (((.(((....))).))) | -23.8 | 43.3
55 | CGAAACGGAAACGTTCG (((.(((....)))))) | -25.9 | 45
56 | GGCACCGGAAACGGTGTC (.(((((....))))).) | -24.8 | 59.9
57 | GATCGGAGCACCGATC ((((((....)))))) | -34.3 | 57.4
58 | GCGCAGCGAAAGCCGTGC ((.(.((....)).).)) | -9.79 | 46.2
59 | GGGGACGAAAGTCTTCCC ((((((....)))..))) | -17.8 | 39.3
60 | GATCGATAGATCGATC ((((((....)))))) | -18.9 | 61.1
61 | GCTGTCACGAAAGTGAGC (((..(((....)))))) | -12.2 | 38.3
62 | GAAAACGGAAACGTTTTC (((((((....))))))) | -39.4 | 57.9
63 | GCGGAGCGAAAGCTTGGC ((..(((....)))..)) | -13.5 | 39.4
64 | GGTTAGGGAAACCTAGCC ((.((((....)))).)) | -27.2 | 46.3
65 | GCAGGGGGAAACCCCCAC (..((((....))))..) | -9.57 | 33.1
66 | GCGCGCGGAAACGCACGC (((.(((....))).))) | -32.6 | 67.8
67 | GATCTGGGTCCAGATC ((((((....)))))) | -42.5 | 52.7
68 | GCGAACGGTCGC ((((....)))) | -30.9 | 47.7
69 | GCGTCTGGAAACAGATGC ((.((((....)))).)) | -55.5 | 54.6
70 | GGAGTTACGAAAGTATCC (((..(((....)))))) | -9.09 | 26.1

Source: the array DNA melting data of Ke et al. (doi:10.1101/2024.01.08.574731)
